21 compounds from ChEMBL document CHEMBL1141166, “2-[(Carboxymethyl)sulfanyl]-4-oxo-4-arylbutanoic acids selectively suppressed proliferation of neoplastic human HeLa cells. A SAR/QSAR study” (J Med Chem, 2005) can be followed below.

A short description of series [1]: Partition coefficient (logP). The series is classed as physicochemical. The following applies: octanol/water. In short, it runs like this: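 Calculated rather than measured: log P (n-octanol/water) estimated by Crippen's fragmentation method.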
The subject of series [2] is HeLa. Briefly: Inhibitory concentration inducing 50% decrease in HeLa cell survival. As to conditions: Homo sapiens. It counts as functional, cell-based. The method, boiled down: (§1)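 HeLa cells seeded at 2000/well and left 20 h, then exposed to five concentrations (final 3.12 to 50 or 100 μM/L, diluted from a 10 mM/L DMSO stock) in triplicate for 72 h. Medium was RPMI 1640 without phenol red with 10% FBS and 25 mM HEPES, pH 7.2. Survival by MTT: 4 h at 37 °C, SDS lysis, A570. Blank was subtracted and values taken as % of untreated control. IC50 is the concentration giving 50% survival loss.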

Series [3] concerns HeLa. Description: Observed concentration that required to induce 50% decrease in HeLa cell survival. The series is classed as functional, cell-based. The following applies: Homo sapiens, read-out: Log 1/IC50 (converted). In short, it runs like this: as §1
For series [4], the system named is PBMC (Homo sapiens). Briefly: Selectivity index that required to induce 50% decrease in PBMC (healthy human's peripheral blood cells) cells survival.
Series [5] concerns PBMC+PHA (Homo sapiens). Briefly: Selectivity index that required to induce 50% decrease in PBMC+PHA (healthy human's peripheral blood cells) cells survival.
The subject of series [6] is PBMC (Homo sapiens). Description: Inhibitory concentration that required to Induced a 50% decrease in PBMC (healthy human's peripheral blood cells) cells survival.
Series [7] concerns PBMC+PHA (Homo sapiens). Description: Inhibitory concentration that required to Induced a 50% decrease in PBMC+PHA (healthy human's peripheral blood cells) cells survival.
The test system of series [8] is PBMC (Homo sapiens). Briefly: Inhibitory concentration that required to induce 50% decrease in PBMC (healthy human's peripheral blood cells) cells survival.
Series [9] concerns PBMC+PHA (Homo sapiens). Briefly: Inhibitory concentration that required to induce 50% decrease in PBMC+PHA (healthy human's peripheral blood cells) cells survival.
Series [10] concerns PBMC+PHA (Homo sapiens). Description: Inhibitory concentration that required to induced a 50% decrease in PBMC+PHA (healthy human's peripheral blood cells) cells survival.

Each structure is given as a SMILES string. Bounds are passed on as bounds.

Broadly, the logP is the decadic logarithm of the partition coefficient of the neutral form, usually between octanol and water.

As for `CC(C)c1cc(C(C)C)c(C(=O)CC(SCC(=O)O)C(=O)O)c(C(C)C)c1` (stereo not drawn), in series [1], the logP was determined as 4.41. Besides, the IC50 in series [2] is 1.66 µM; in [3] it was 1.66 µM; in series [6], 3.32 µM; in [7], 4.78 µM. For the same compound, the Si in series [4] is 2; in series [5], 2.58.

As for `O=C(O)CSC(CC(=O)c1ccc(Cl)cc1)C(=O)O` (stereo not drawn), in series [1], the logP is 1.27. In addition, the IC50 in series [2] was 17.2 µM; in [3], 17.3 µM.

For `CCCCc1ccc(C(=O)CC(SCC(=O)O)C(=O)O)cc1` (stereo not drawn), in series [1], the logP came to 2.45. Also, the IC50 was 1.92 µM in series [2] and 1.91 µM in series [3].

On to `CC(C)c1ccc(C(C)C)c(C(=O)CC(SCC(=O)O)C(=O)O)c1` (stereo not drawn), for which the logP in series [1] turned out to be 3.18. For the same compound, the IC50 in series [2] was 0.644 µM; in series [3], 0.644 µM; in series [8] it was 13.3 µM; in series [9], 15.7 µM. The Si in [4] turned out to be 20.65; in [5] it was 24.33.

On to `O=C(O)CSC(CC(=O)c1ccccc1)C(=O)O` (stereo not drawn), for which the lipophilicity (logP) in series [1] is 0.71. Moreover, the IC50 in series [2] and in series [3] was 15 µM in each case.

Regarding `Cc1ccc(C(=O)CC(SCC(=O)O)C(=O)O)c(Cl)c1` (stereo not drawn), the lipophilicity (logP) in series [1] stood at 1.75. For the same compound, the IC50 in [2] and in series [3] was 4.73 µM in each case.

On to `O=C(O)CSC(CC(=O)c1ccc(F)cc1)C(=O)O` (stereo not drawn), for which the logP in [1] was 0.87. The IC50 in series [2] and in [3] was 20.7 µM in each case.

`CC(C)(C)c1ccc(C(=O)CC(SCC(=O)O)C(=O)O)cc1` (stereo not drawn) showed a logP in series [1] of 2.41. Further, the IC50 in series [2] and in series [3] was 1.39 µM each time.

The compound `Cc1ccc(C(=O)CC(SCC(=O)O)C(=O)O)cc1` (stereo not drawn) showed a lipophilicity (logP) in [1] of 1.2. Moreover, the IC50 in series [2] and in series [3] was 17.3 µM in each case.

Consider `CCc1cc(CC)c(C(=O)CC(SCC(=O)O)C(=O)O)c(CC)c1` (stereo not drawn), for which, in [1], the log partition coefficient (logP) was determined as 3.42. The IC50 in series [2] was 0.88 µM; in series [3], 0.879 µM; in [6] it was 19 µM; in [7] it was 19.9 µM. The Si worked out at 21.56 in series [4] and 22.63 in series [5].

Regarding `Cc1ccc(C)c(C(=O)CC(SCC(=O)O)C(=O)O)c1` (stereo not drawn), the logP in series [1] stood at 1.68. The IC50 in series [2] and in series [3] was 2.68 µM throughout.

As to `Cc1ccc(C(=O)CC(SCC(=O)O)C(=O)O)c(C)c1` (stereo not drawn), the logP in series [1] worked out at 1.68. Besides, the IC50 in series [2] and in series [3] was 3.83 µM each time.

In [1], `CC(C)c1ccc(C(=O)CC(SCC(=O)O)C(=O)O)c(C(C)C)c1` (stereo not drawn) showed a logP of 3.18. Besides, the IC50 in [2] is 1.1 µM; in series [3] it was 1.1 µM; in series [8] it was 6.79 µM; in series [10], 7.14 µM. Further, the figures for the Si in [4] and in series [5] were 6.17 and 6.49, respectively.

The compound `Cc1ccc(C(=O)CC(SCC(=O)O)C(=O)O)cc1C` (stereo not drawn) had a lipophilicity (logP) in series [1] of 1.68. The IC50 in [2] and in [3] was 3.81 µM each time.

Compound `O=C(O)CSC(CC(=O)c1ccc(Br)cc1)C(=O)O` (stereo not drawn) had a logP in series [1] of 1.54. The IC50 was 9.5 µM in series [2] and 9.51 µM in series [3].

In turn, `CC(C)c1ccc(C(=O)CC(SCC(=O)O)C(=O)O)cc1` (stereo not drawn) had a logP in series [1] of 1.94. Further, the IC50 in series [2] and in [3] was 3.33 µM each time.

`COc1ccc(C(=O)CC(SCC(=O)O)C(=O)O)c(OC)c1OC` (stereo not drawn) displayed a logP in series [1] of 0.33. For the same compound, the IC50 in series [2] and in [3] was 29.5 µM in each case.

`CC(C)(C)c1ccc(C(C)(C)C)c(C(=O)CC(SCC(=O)O)C(=O)O)c1` (stereo not drawn): in series [1], the log partition coefficient (logP) is 4.12. In addition, the IC50 in [2] is 4.36 µM; in series [3], 4.36 µM; in series [8], 43.7 µM; in series [7], 37.1 µM. For the same compound, the Si in [4] came out at 10; in [5], 8.5.

As for `CCCCCCCCCCCCc1ccc(C(=O)CC(SCC(=O)O)C(=O)O)cc1` (stereo not drawn), in series [1], the logP turned out to be 5.79. In addition, the IC50 in series [2] and in series [3] was 1.71 µM each time.

As for `CCc1ccc(C(=O)CC(SCC(=O)O)C(=O)O)cc1` (stereo not drawn), the logP in series [1] was determined as 1.61. Also, the IC50 in series [2] and in [3] was 4.79 µM in each case.

With `O=C(O)CS` [THIOGLYCOLIC ACID], the IC50 in series [2], in series [8] and in [9] was > 200 µM each time.
